Assay results: paper PMC10763047 (Chemical Science, 2023)

What was measured:
p110α [1] = target: p110α (Homo sapiens, UniProt P42336, E545K); assay: Western blot of p110α degradation in MCF7 cells; type: cell-based; conditions: pretreatment before WJ112-14
How it was run: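 MCF7 cells (p110α E545K) were exposed to test compound for 6 h, or 6 h and 24 h in some runs. Integrated PI3Kα western blot signals were normalised to α-tubulin and DMSO. SD came from biological triplicates at selected concentrations. Mechanistic runs used pretreatment with bortezomib, MLN4924 or TAK-243, a glutarimide-methylated CRBN-binding-dead analogue, and washout to follow p110α recovery.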

p110α [2] = assay: Western blot of p110α degradation in a panel of cell lines; type: cell-based; conditions: MCF7 and T47D cell lines

Sequence of p110α (Homo sapiens, UniProt P42336, E545K) (P42336 whole entry E545K): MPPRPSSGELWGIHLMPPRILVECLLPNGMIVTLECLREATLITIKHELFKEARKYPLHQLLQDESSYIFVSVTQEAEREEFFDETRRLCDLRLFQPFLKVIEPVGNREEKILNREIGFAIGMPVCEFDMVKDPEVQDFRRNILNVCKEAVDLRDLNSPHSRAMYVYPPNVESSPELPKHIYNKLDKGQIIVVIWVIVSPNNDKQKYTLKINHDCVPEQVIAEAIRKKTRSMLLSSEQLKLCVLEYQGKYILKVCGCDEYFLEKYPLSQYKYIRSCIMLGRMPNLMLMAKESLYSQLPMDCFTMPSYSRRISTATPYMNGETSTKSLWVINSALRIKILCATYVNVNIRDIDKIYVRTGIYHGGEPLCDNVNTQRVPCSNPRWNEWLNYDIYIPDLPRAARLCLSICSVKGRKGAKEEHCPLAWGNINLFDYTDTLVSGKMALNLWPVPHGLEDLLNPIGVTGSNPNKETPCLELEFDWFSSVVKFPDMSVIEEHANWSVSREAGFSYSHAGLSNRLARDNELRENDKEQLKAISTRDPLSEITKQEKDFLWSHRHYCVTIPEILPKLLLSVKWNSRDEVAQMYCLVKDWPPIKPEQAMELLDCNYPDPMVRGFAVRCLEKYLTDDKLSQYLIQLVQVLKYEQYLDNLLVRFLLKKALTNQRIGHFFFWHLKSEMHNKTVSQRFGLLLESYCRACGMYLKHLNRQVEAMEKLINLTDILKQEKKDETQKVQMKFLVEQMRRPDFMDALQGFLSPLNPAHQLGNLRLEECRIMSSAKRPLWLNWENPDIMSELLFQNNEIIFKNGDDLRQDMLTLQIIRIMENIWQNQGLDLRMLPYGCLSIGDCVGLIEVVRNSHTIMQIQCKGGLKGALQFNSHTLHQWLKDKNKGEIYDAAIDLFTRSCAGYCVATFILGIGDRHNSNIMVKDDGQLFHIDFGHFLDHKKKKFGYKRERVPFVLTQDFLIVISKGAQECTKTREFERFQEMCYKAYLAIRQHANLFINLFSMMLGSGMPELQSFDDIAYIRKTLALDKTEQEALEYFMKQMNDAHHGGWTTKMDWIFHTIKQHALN
Sequence of p110α (Homo sapiens, UniProt P42336, E545K) (P27986 whole entry partner): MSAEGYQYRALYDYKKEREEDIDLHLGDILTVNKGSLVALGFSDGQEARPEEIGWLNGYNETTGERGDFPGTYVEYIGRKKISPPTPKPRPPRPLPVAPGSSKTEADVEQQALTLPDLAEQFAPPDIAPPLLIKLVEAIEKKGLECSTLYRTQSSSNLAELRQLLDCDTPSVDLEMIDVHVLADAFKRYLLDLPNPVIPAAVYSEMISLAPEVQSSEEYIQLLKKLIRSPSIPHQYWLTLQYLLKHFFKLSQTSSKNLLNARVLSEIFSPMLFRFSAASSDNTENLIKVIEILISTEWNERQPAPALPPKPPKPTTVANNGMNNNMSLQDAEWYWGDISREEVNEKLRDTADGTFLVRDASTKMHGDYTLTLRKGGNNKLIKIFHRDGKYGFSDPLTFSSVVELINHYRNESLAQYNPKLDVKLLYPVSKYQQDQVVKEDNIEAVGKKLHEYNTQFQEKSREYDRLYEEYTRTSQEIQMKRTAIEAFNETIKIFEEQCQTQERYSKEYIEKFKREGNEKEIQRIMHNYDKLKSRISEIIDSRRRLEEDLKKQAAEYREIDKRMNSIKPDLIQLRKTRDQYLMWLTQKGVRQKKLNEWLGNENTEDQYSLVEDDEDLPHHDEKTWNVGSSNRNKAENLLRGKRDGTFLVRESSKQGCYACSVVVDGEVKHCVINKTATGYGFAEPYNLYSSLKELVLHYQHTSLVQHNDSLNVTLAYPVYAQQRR

Row | rescue of p110α from WJ112-14 degradation by pretreatment (p110α [1]) | Compound | p110α degradation (p110α [2])
1 | rescue of p110α | Nc1cccc2c1C(=O)N(C1CCC(=O)NC1=O)C2=O (centres unmarked) [pomalidomide] | –
2 | full rescue of p110α | NS(=O)(=O)OC[C@H]1C[C@@H](Nc2ccnc3cc(-c4cccc(SC(F)(F)F)c4)nn23)[C@H](O)[C@@H]1O [TAK-243] | –
3 | full rescue of p110α | CC(C)C[C@H](NC(=O)[C@H](Cc1ccccc1)NC(=O)c1cnccn1)B(O)O [bortezomib] | –

More lines, now with the values behind:

Row | Compound | rescue of p110α from WJ112-14 degradation by pretreatment (p110α [1]) | p110α degradation (p110α [2])
4 | NS(=O)(=O)OC[C@@H]1C[C@@H](n2ccc3c(N[C@H]4CCc5ccccc54)ncnc32)C[C@@H]1O [MLN4924] | full rescue of p110α | –
5 | Cc1nc(-c2cn3c(n2)-c2ccc(-c4cnn(C(C)(C)C(N)=O)c4)cc2OCC3)n(C(C)C)n1 [taselisib] | – | inactive
